Test results taken from ChEMBL document CHEMBL2331271, “Stereoselective synthesis of a new class of potent and selective inhibitors of human Δ8,7-sterol isomerase” (Bioorg Med Chem, 2013).
In brackets after ≈: the same amount, converted by molar mass. Activity calls are given as the source filed them. The calls are words filed in the database; no cut-off is given here.

Key:
Yarrowia lipolytica = assay: Antifungal activity against Yarrowia lipolytica assessed as inhibition of fungal growth; format: functional
Procedure, shortened: (§1)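 MIC by DIN 58940-84 broth dilution, strains kept in log phase at 28 °C in yeast extract/peptone/glucose medium, 0.5 McFarland standard. Compounds in ethanol stock 0.8 mg/mL, tested at 50, 25 and 12.5 µg/mL in duplicate wells. Controls: sterility, ethanol-only, clotrimazole 0.5 µg/mL, ketoconazole series. MIC = lowest concentration giving visibly complete growth inhibition.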

Nakaseomyces glabratus = assay: Antifungal activity against Candida glabrata assessed as inhibition of fungal growth; format: functional; procedure, shortened: as §1
Saccharomyces cerevisiae = assay: Antifungal activity against Saccharomyces cerevisiae assessed as inhibition of fungal growth; format: functional; procedure, shortened: as §1
[1] = molecular target: 3-beta-hydroxysteroid-Delta(8),Delta(7)-isomerase (Homo sapiens, UniProt Q15125); assay: Inhibition of delta8,7-sterol isomerase-mediated cholesterol biosynthesis in human HL60 cells assessed as increase in zymostenol accumulation; format: cell-based; details: for inhibition: HL-60
Sequence of 3-beta-hydroxysteroid-Delta(8),Delta(7)-isomerase (Q15125 whole entry): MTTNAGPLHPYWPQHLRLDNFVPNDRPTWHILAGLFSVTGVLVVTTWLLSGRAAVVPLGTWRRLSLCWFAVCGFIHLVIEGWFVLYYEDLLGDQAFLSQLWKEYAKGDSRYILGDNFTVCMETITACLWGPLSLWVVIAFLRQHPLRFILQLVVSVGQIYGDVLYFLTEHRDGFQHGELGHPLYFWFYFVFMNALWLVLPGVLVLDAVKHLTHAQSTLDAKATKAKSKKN
Procedure, shortened: (§2)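 HL-60 cells (10^6) incubated 24 h at 37 °C, 5% CO2 in lipid-free medium with 1% LPDS, with compound in ethanol at final 1 or 50 µM. Cells were then saponified in 1 M NaOH at 70 °C for 60 min, extracted into TBME with cholestane internal standard, and silylated with TSIM. The sterol pattern was read by GC-MS full scan, with sterols identified by retention time and MS against authentic samples.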

[2] = molecular target: 3-beta-hydroxysteroid-Delta(8),Delta(7)-isomerase/Delta(24)-sterol reductase (Homo sapiens) (UniProt Q15125+Q15392); assay: Inhibition of Delta(8)-Delta(7) sterol isomerase/Delta(24)-sterol reductase-mediated cholesterol biosynthesis in human HL60 cells assessed as increase in zymostenol and zymosterol accumulation; format: cell-based; details: HL-60; procedure, shortened: as §2
Sequence of 3-beta-hydroxysteroid-Delta(8),Delta(7)-isomerase/Delta(24)-sterol reductase (Homo sapiens) (Q15125 whole entry, looked up): as the sequence (Q15125 whole entry) above
Sequence of 3-beta-hydroxysteroid-Delta(8),Delta(7)-isomerase/Delta(24)-sterol reductase (Homo sapiens) (Q15392 whole entry, looked up): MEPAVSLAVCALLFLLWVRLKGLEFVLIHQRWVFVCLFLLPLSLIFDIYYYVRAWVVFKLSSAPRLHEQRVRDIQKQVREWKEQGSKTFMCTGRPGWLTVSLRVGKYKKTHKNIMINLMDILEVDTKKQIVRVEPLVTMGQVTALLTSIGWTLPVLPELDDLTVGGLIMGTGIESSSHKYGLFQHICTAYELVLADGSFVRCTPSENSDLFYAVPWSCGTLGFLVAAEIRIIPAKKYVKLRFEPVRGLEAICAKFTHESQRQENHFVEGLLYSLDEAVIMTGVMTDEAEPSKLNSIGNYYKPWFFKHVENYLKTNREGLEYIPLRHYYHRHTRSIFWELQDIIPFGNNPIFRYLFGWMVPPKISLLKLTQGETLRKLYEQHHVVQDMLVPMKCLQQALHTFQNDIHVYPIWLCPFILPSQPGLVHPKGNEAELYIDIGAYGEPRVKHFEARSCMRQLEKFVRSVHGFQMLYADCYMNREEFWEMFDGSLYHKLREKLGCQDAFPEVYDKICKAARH

HL-60 = assay: Cytotoxicity against human HL60 cells by MTT assay; format: cell-based
Procedure, shortened: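 Human leukemia HL-60 cells, kept in RPMI 1640 with 10% FBS without antibiotics at 37 °C, 5% CO2. Cytotoxicity by standard Mosmann MTT test. IC50 from dose-response curves run in triplicate, reported with 95% confidence interval and R2.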

[3] = Selectivity index, ratio of cytotoxic IC50 against human HL60 cells to IC50 for delta8,7-sterol isomerase-mediated cholesterol biosynthesis in human HL60 cells; format: functional, HL-60
Procedure, shortened: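 Cytotoxicity IC50 from the HL-60 MTT test, in triplicate. Cholesterol biosynthesis IC50 came from HL-60 cells given graded inhibitor concentrations for 24 h in lipid-free medium with 1% LPDS plus 2-13C-acetate at final 62.5 µg/mL. Labelled cholesterol was measured by GC-MS (ions 372–379, 462–469), normalised to Bradford protein, and % inhibition fitted sigmoidally with bottom 0, in triplicate.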

Compound	MIC (Yarrowia lipolytica) [µg/mL]	MIC (Nakaseomyces glabratus) [µg/mL]	MIC (Saccharomyces cerevisiae) [µg/mL]	inhibition [1]	inhibition [2]	IC50 [1] [µM]	IC50 (HL-60) [µM]	Ratio IC50 [3]
CC(C)CCC[C@@H](C)[C@H]1CC[C@@]2(C)[C@@H](O)[C@@H](NCc3ccoc3)CC[C@]12C	25 (≈ 66.6 µM)	25 (≈ 66.6 µM)	25 (≈ 66.6 µM)					
COc1ccc(CN[C@H]2CC[C@]3(C)[C@@H]([C@H](C)CCCC(C)C)CC[C@@]3(C)[C@H]2O)cc1	25 (≈ 60.1 µM)	25 (≈ 60.1 µM)	25 (≈ 60.1 µM)					
CC(C)CCC[C@@H](C)[C@H]1CC[C@@]2(C)[C@@H](O)[C@@H](NCc3cccc(Cl)c3)CC[C@]12C	25 (≈ 59.5 µM)	25 (≈ 59.5 µM)	25 (≈ 59.5 µM)					
CC(C)CCC[C@@H](C)[C@H]1CC[C@@]2(C)[C@@H](O)[C@@H](N3CC(C)OC(C)C3)CC[C@]12C (mixture of isomers)	25	25	25					
CC(C)CCC[C@@H](C)[C@H]1CC[C@@]2(C)[C@H](O)[C@@H](NCc3ccc(I)o3)CC[C@]12C	25 (≈ 49.9 µM)	25 (≈ 49.9 µM)	25 (≈ 49.9 µM)	inactive				
CC(C)CCC[C@@H](C)[C@H]1CC[C@@]2(C)[C@H](O)[C@@H](NCc3ccc(Cl)cc3Cl)CC[C@]12C	25 (≈ 55 µM)	25 (≈ 55 µM)	25 (≈ 55 µM)	inactive				
CC/C(=C(\c1ccccc1)c1ccc(OCCN(C)C)cc1)c1ccccc1					Active			
CC(C)CCC[C@@H](C)[C@H]1CC[C@@]2(C)[C@H](O)[C@@H](NCc3cccc(Cl)c3Cl)CC[C@]12C	25 (≈ 55 µM)	25 (≈ 55 µM)	25 (≈ 55 µM)	inactive				
CC(C)CCC[C@@H](C)[C@H]1CC[C@@]2(C)C(=O)[C@@H](N3C(C)COCC3C)CC[C@]12C (stereo partly drawn)	25 (≈ 63.8 µM)	25 (≈ 63.8 µM)	25 (≈ 63.8 µM)	inactive				
CC(C)CCC[C@@H](C)[C@H]1CC[C@@]2(C)C(=O)[C@@H](NCc3cccnc3)CC[C@]12C	25 (≈ 65 µM)	25 (≈ 65 µM)	25 (≈ 65 µM)	inactive				
CC(C)CCC[C@@H](C)[C@H]1CC[C@@]2(C)[C@H](O)[C@@H](NCc3ccccc3)CC[C@]12C	25 (≈ 64.8 µM)	25 (≈ 64.8 µM)	25 (≈ 64.8 µM)	inactive				
CC(C)CCC[C@@H](C)[C@H]1CC[C@@]2(C)[C@@H](O)[C@@H](N(C)Cc3ccccc3)CC[C@]12C	25 (≈ 62.6 µM)	25 (≈ 62.6 µM)	25 (≈ 62.6 µM)			0.011	7	636
C=CCCCN[C@H]1CC[C@]2(C)[C@@H]([C@H](C)CCCC(C)C)CC[C@@]2(C)[C@H]1O	25 (≈ 68.8 µM)	25 (≈ 68.8 µM)	25 (≈ 68.8 µM)			0.058	15	
CCN[C@H]1CC[C@]2(C)[C@@H]([C@H](C)CCCC(C)C)CC[C@@]2(C)[C@H]1O	25 (≈ 77.3 µM)	25 (≈ 77.3 µM)	25 (≈ 77.3 µM)					
CC(C)CCC[C@@H](C)[C@H]1CC[C@@]2(C)C(=O)[C@@H](N(C)C)CC[C@]12C	25 (≈ 77.7 µM)	25 (≈ 77.7 µM)	25 (≈ 77.7 µM)	inactive				
Clc1ccccc1C(c1ccccc1)(c1ccccc1)n1ccnc1 [CLOTRIMAZOLE]	1 (≈ 2.9 µM)	2.5 (≈ 7.25 µM)	0.5 (≈ 1.45 µM)					
C=CCCCN(Cc1ccccc1)[C@H]1CC[C@]2(C)[C@@H]([C@H](C)CCCC(C)C)CC[C@@]2(C)[C@H]1O	25 (≈ 55.1 µM)	25 (≈ 55.1 µM)	25 (≈ 55.1 µM)			0.082	17	
